Laboratory results reported in PMC5749250 (Cell chemical biology, 2017).
Each block holds one compound with its values, some of them ahead of it.

How the values were obtained:
[1] = molecular target: USP7 catalytic domain (amino acids 208–560) (Homo sapiens, UniProt Q93009); assay: Ub-AMC assay, USP7 catalytic domain; format: biochemical; details: for inhibition of USP7: catalytic domain, Ub-AMC, concentrations up to 100 μM
How it was run: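 Human USP7 catalytic domain (residues 208–560) was expressed in E. coli BL21(DE3), purified on Ni-NTA, thrombin-treated, gel-filtered and used at 250 nM. 2 uM Ub-AMC was then added. Fluorescence (ex 345/em 445 nm) was read every minute for 30 min. IC50 came from initial rates plotted against concentration.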

[2] = molecular target: full-length USP7 (amino acids 1–1102) (Homo sapiens, UniProt Q93009); assay: Ub-AMC assay, full-length USP7; format: biochemical; details: XL188 vs 1
Chain of full-length USP7 (amino acids 1–1102) (Q93009 whole entry, the tested form may be a part): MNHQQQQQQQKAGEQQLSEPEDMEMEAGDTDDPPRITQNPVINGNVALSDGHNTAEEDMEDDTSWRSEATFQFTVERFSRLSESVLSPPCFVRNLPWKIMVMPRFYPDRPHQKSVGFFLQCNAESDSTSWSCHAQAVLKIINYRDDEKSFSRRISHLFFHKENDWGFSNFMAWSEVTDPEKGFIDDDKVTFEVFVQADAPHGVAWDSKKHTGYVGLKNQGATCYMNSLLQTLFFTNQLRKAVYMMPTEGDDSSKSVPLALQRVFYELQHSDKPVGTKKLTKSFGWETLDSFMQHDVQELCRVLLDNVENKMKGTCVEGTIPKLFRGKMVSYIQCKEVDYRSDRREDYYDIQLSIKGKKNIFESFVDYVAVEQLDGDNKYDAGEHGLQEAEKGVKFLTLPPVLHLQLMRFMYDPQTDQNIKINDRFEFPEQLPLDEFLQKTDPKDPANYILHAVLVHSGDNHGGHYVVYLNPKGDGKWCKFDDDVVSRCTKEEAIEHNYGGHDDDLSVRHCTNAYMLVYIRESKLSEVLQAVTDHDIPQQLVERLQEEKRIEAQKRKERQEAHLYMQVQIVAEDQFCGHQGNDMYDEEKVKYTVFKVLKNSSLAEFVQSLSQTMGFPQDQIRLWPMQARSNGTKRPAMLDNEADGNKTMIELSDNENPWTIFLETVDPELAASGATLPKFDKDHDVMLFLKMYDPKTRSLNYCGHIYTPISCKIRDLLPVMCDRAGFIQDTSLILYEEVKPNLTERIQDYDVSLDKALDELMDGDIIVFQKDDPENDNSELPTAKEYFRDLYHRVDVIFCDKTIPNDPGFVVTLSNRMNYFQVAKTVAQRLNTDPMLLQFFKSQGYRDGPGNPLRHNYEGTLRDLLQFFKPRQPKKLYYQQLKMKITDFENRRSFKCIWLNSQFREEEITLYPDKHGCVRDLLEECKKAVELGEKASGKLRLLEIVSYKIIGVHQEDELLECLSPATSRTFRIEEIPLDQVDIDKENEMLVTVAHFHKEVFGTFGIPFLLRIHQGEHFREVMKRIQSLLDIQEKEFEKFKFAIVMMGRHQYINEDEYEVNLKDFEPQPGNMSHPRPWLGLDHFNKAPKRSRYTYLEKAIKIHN
How it was run: (§1)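 Full-length USP7 (1–1102), wild type or Q351 mutant, was expressed in E. coli BL21(DE3), purified by Ni-NTA and Superdex 200 and used at 50 nM. 2 uM Ub-AMC was added and fluorescence (345/445 nm) read each minute over 30 min. Initial rates against concentration gave IC50.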

panel of purified DUBs = assay: Selectivity profiling; format: biochemical
full-length USP7Q351S = full-length USP7Q351S (Homo sapiens, UniProt Q93009, Q351S); assay: Ub-AMC assay, full-length USP7Q351S; format: biochemical; details: dose-response, amino acids 1–1102
Chain of full-length USP7Q351S (Q93009 whole entry Q351S, the tested form may be a part): as the sequence (Q93009 whole entry, the tested form may be a part) above, with Q351S counted along it
How it was run: as §1

native USP7 = native USP7 (Homo sapiens, UniProt Q93009); assay: Competitive activity based protein profiling with HA-Ub-Vs in HEK293T lysates; format: binding
Chain of native USP7 (Q93009 whole entry): as the sequence (Q93009 whole entry, the tested form may be a part) above

[3] = Mouse liver microsome stability; format: in vitro ADME; details: liver microsomes
MCF7 cells = assay: HDM2, p53 and p21 protein levels in MCF7 cells; format: cell-based; details: 16 hours
How it was run: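 MCF7 cells grown in RPMI with 10% heat-inactivated FBS and penicillin/streptomycin at 37 °C, 5% CO2. Treated with test compound or DMSO for 16 h. Where used, cycloheximide (50 ug/ml) was added at 14 h. Cells were washed in PBS and lysed in modified RIPA buffer with phosphatase and protease inhibitors. Protein was quantified by BCA, then immunoblotted for mdm2, p53, p21, GAPDH and USP7.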

MM.1S cells = assay: HDM2, p53 and p21 protein levels in MM.1S cells; format: cell-based; details: 6 hours
How it was run: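 MM.1S cells were cultured in RPMI with 10% heat-inactivated FBS and penicillin/streptomycin (37 °C, 5% CO2). They were exposed to test compound or DMSO for 6 h, with or without 50 ug/ml cycloheximide added at 4 h. After a PBS wash, cells were lysed in modified RIPA containing phosphatase and protease inhibitors. Lysates were BCA-normalised and immunoblotted for mdm2, p53, p21, GAPDH and USP7.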

[4] = Solubility in aqueous buffer; format: physicochemical
USP7 = details: read-out: IC50, USP7; ref Altun et al., 2011; Ritorto et al., 2014; cited from earlier work
USP10 = details: ref Altun et al., 2011; Ritorto et al., 2014; cited from earlier work
USP47 = details: ref Altun et al., 2011; Ritorto et al., 2014; cited from earlier work

Chain of USP7 catalytic domain (amino acids 208–560) (Q93009 208-560): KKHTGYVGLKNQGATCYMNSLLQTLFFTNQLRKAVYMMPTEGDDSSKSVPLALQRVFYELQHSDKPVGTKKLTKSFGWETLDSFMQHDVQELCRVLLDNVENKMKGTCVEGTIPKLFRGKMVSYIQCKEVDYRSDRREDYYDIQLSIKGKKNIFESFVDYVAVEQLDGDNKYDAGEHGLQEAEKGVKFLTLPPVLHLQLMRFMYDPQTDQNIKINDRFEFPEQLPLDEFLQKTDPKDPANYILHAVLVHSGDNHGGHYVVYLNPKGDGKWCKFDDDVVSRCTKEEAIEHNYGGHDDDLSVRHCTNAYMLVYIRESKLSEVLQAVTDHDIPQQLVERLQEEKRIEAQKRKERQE

SMILES: O=c1c2ccc(Cl)cc2ncn1CC1(O)CCN(CCCc2ccccc2)CC1 [Compound 4, 7-chloro-3-((4-hydroxy-1-(3-phenylpropyl)piperidin-4-yl)methyl)quinazolin-4(3H)-one]
inhibition of USP7 [1]: abrogated USP7 activity

SMILES: CC(CC(=O)N1CCC(O)(Cn2cnc3cc(Cl)ccc3c2=O)CC1)c1ccccc1 (stereo not drawn) [Compound 8, 7-chloro-3-((4-hydroxy-1-(3-phenylbutanoyl)piperidin-4-yl)methyl)quinazolin-4(3H)-one]
fold improvement of biochemical potency ([1]; relative to 1): approximately 10 fold

SMILES: CC(=O)c1cc([N+](=O)[O-])c(Sc2ccc(F)cc2F)s1 [Compound P22077]
inhibition of USP10 compared with USP7 (USP10): equipotent
inhibition of USP47 compared with USP7 (USP47): equipotent

SMILES: C[C@@H](CC(=O)N1CCC(O)(Cn2cnc3cc(NC(=O)CCN4CCN(C)CC4)ccc3c2=O)CC1)c1ccccc1 [XL203C, (S)-N-(3-((4-hydroxy-1-(3-phenylbutanoyl)piperidin-4-yl)methyl)-4-oxo-3,4-dihydroquinazolin-7-yl)-3-(4-methylpiperazin-1-yl)propanamide]
inhibition of other DUBs (panel of purified DUBs; Figure S1G, Table S1, concentration not given): no significant inhibition
levels of p53 and p21 (MCF7 cells): no observable change

SMILES: CC(=O)N1CCC(O)(Cn2cnc3cc(Cl)ccc3c2=O)CC1 [Compound 6, 3-((1-acetyl-4-hydroxypiperidin-4-yl)methyl)-7-chloroquinazolin-4(3H)-one]
IC50 [1]: > 100 µM

SMILES: O=C(CCc1ccccc1)N1CCC(Cn2cnc3cc(Cl)ccc3c2=O)CC1 [Compound 2, 7-chloro-3-((1-(3-phenylpropanoyl)piperidin-4-yl)methyl)quinazolin-4(3H)-one]
inhibition of USP7 [1]: little inhibition

SMILES: O=C(Cc1ccccc1)N1CCC(O)(Cn2cnc3cc(Cl)ccc3c2=O)CC1 [Compound 7, 7-chloro-3-((4-hydroxy-1-(2-phenylacetyl)piperidin-4-yl)methyl)quinazolin-4(3H)-one]
IC50 [1]: > 100 µM

Now from value to compound, other results behind:

inhibition of USP7 [1]: little inhibition
SMILES: N#CC1(Cn2cnc3cc(Cl)ccc3c2=O)CCN(C(=O)CCc2ccccc2)CC1 [Compound 3, 4-((7-chloro-4-oxoquinazolin-3(4H)-yl)methyl)-1-(3-phenylpropanoyl)piperidine-4-carbonitrile]

IC50 [1]: 0.193 µM
fold improvement in biochemical inhibition of USP7 compared to 1 [2]: 100 fold
inhibition of full-length USP7Q351S (full-length USP7Q351S): resistant
IC50 (native USP7): ~0.9 µM
half-life [3]: 31 min
SMILES: C[C@H](CC(=O)N1CCC(O)(Cn2cnc3cc(NC(=O)CCN4CCN(C)CC4)ccc3c2=O)CC1)c1ccccc1 [XL188, (R)-N-(3-((4-hydroxy-1-(3-phenylbutanoyl)piperidin-4-yl)methyl)-4-oxo-3,4-dihydroquinazolin-7-yl)-3-(4-methylpiperazin-1-yl)propanamide]
inhibition of DUBs other than USP7, panel of 41 purified DUBs (panel of purified DUBs; 10 μM compound, Ub-Rho as substrate): little to no inhibition
levels of p53 and p21 (MCF7 cells): increased
HDM2 level (MCF7 cells; cycloheximide for the last 2 hours): Degradation of HDM2
HDM2 level (MM.1S cells): loss of HDM2
levels of p21 and p53 (MM.1S cells): increase

fold more potent than the (S)-stereoisomer (10) ([1]; (R)- vs (S)-stereoisomer): approximately 100 fold
solubility in aqueous buffer [4]: poor
SMILES: C[C@H](CC(=O)N1CCC(O)(Cn2cnc3cc(Cl)ccc3c2=O)CC1)c1ccccc1 [Compound 9, (R)-7-chloro-3-((4-hydroxy-1-(3-phenylbutanoyl)piperidin-4-yl)methyl)quinazolin-4(3H)-one]

inhibition of USP7 [1]: abrogated USP7 activity
SMILES: O=C(CCc1ccccc1)N1CCC(O)(Cn2cnc3cc(Cl)ccc3c2=O)C1 (stereo not drawn) [Compound 5, 7-chloro-3-((3-hydroxy-1-(3-phenylpropanoyl)pyrrolidin-3-yl)methyl)quinazolin-4(3H)-one]
